Reference: ChEMBL document CHEMBL2413013, “Triplex-forming ability of oligonucleotides containing 1-aryl-1,2,3-triazole nucleobases linked via a two atom-length spacer” (Bioorg Med Chem, 2013)

How the values were obtained:
[1] = Binding affinity to hairpin double stranded DNA CG base pair in sodium cacodylate buffer at pH 6.8 assessed as triplex-forming ability measuring melting temperature after by UV melting experiment
Outline: (§1)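 TFO and hairpin dsDNA target, each strand at 1.89 μM final, in 10 mM sodium cacodylate (pH 6.8) with 100 mM KCl and 50 mM MgCl₂. Annealed in boiling water, then cooled slowly to 5 °C. Melting was followed at 260 nm from 5 to 90 °C at 0.5 °C/min. Tm was taken by the two-point average method, mean of three independent runs.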

[2] = Binding affinity to hairpin double stranded DNA AT base pair in sodium cacodylate buffer at pH 6.8 assessed as triplex-forming ability measuring melting temperature after by UV melting experiment; outline: as §1
[3] = Binding affinity to hairpin double stranded DNA GC base pair in sodium cacodylate buffer at pH 6.8 assessed as triplex-forming ability measuring melting temperature after by UV melting experiment; outline: as §1
[4] = Binding affinity to hairpin double stranded DNA TA base pair in sodium cacodylate buffer at pH 6.8 assessed as triplex-forming ability measuring melting temperature after by UV melting experiment; outline: as §1

| Structure (SMILES) | Tm [1] | Tm [2] | Tm [3] | Tm [4] |
| --- | --- | --- | --- | --- |
| Cc1cn([C@H]2C[C@H](O[PH](OCCC#N)(OC[C@H]3O[C@@H](n4cc(C)c(=O)[nH]c4=O)C[C@@H]3O[PH](OCCC#N)(OC[C@H]3O[C@@H](n4cc(C)c(=O)[nH]c4=O)C[C@@H]3O[PH](OCCC#N)(OC[C@H]3O[C@@H](n4cc(C)c(=O)[nH]c4=O)C[C@@H]3O[PH](OCCC#N)(OC[C@H]3O[C@@H](n4cc(C)c(=O)[nH]c4=O)C[C@@H]3O[PH](OCCC#N)(OC(C)[C@H]3O[C@@H](n4ccc(N)nc4=O)C[C@@H]3O[PH](OCCC#N)(OC[C@H]3O[C@@H](n4cc(C)c(=O)[nH]c4=O)C[C@@H]3O[PH](OCCC#N)(OC[C@H]3O[C@@H](CCc4cn(-c5ccc(CO)cc5)nn4)C[C@@H]3OP(=O)(O)OC[C@H]3O[C@@H](n4cc(C)c(=O)[nH]c4=O)C[C@@H]3O[PH](OCCC#N)(OC(C)[C@H]3O[C@@H](n4ccc(N)nc4=O)C[C@@H]3O[PH](OCCC#N)(OC[C@H]3O[C@@H](n4cc(C)c(=O)[nH]c4=O)C[C@@H]3O[PH](OCCC#N)(OC(C)[C@H]3O[C@@H](n4ccc(N)nc4=O)C[C@@H]3O[PH](OCCC#N)(OC[C@H]3O[C@@H](n4cc(C)c(=O)[nH]c4=O)C[C@@H]3O[PH](OCCC#N)(OC(C)[C@H]3O[C@@H](n4ccc(N)nc4=O)C[C@@H]3O[PH](OCCC#N)(OC[C@H]3O[C@@H](n4cc(C)c(=O)[nH]c4=O)C[C@@H]3O)N(C(C)C)C(C)C)N(C(C)C)C(C)C)N(C(C)C)C(C)C)N(C(C)C)C(C)C)N(C(C)C)C(C)C)N(C(C)C)C(C)C)N(C(C)C)C(C)C)N(C(C)C)C(C)C)N(C(C)C)C(C)C)N(C(C)C)C(C)C)N(C(C)C)C(C)C)N(C(C)C)C(C)C)N(C(C)C)C(C)C)[C@@H](CO)O2)c(=O)[nH]c1=O (stereo not given in full) | 23 °C | 19 °C | 19 °C | 22 °C |
| Cc1cn([C@H]2C[C@H](O[PH](OCCC#N)(OC[C@H]3O[C@@H](n4cc(C)c(=O)[nH]c4=O)C[C@@H]3O[PH](OCCC#N)(OC[C@H]3O[C@@H](n4cc(C)c(=O)[nH]c4=O)C[C@@H]3O[PH](OCCC#N)(OC[C@H]3O[C@@H](n4cc(C)c(=O)[nH]c4=O)C[C@@H]3O[PH](OCCC#N)(OC[C@H]3O[C@@H](n4cc(C)c(=O)[nH]c4=O)C[C@@H]3O[PH](OCCC#N)(OC(C)[C@H]3O[C@@H](n4ccc(N)nc4=O)C[C@@H]3O[PH](OCCC#N)(OC[C@H]3O[C@@H](n4cc(C)c(=O)[nH]c4=O)C[C@@H]3O[PH](OCCC#N)(OC[C@H]3O[C@@H](OCc4cn(-c5ccc(CO)cc5)nn4)C[C@@H]3OP(=O)(O)OC[C@H]3O[C@@H](n4cc(C)c(=O)[nH]c4=O)C[C@@H]3O[PH](OCCC#N)(OC(C)[C@H]3O[C@@H](n4ccc(N)nc4=O)C[C@@H]3O[PH](OCCC#N)(OC[C@H]3O[C@@H](n4cc(C)c(=O)[nH]c4=O)C[C@@H]3O[PH](OCCC#N)(OC(C)[C@H]3O[C@@H](n4ccc(N)nc4=O)C[C@@H]3O[PH](OCCC#N)(OC[C@H]3O[C@@H](n4cc(C)c(=O)[nH]c4=O)C[C@@H]3O[PH](OCCC#N)(OC(C)[C@H]3O[C@@H](n4ccc(N)nc4=O)C[C@@H]3O[PH](OCCC#N)(OC[C@H]3O[C@@H](n4cc(C)c(=O)[nH]c4=O)C[C@@H]3O)N(C(C)C)C(C)C)N(C(C)C)C(C)C)N(C(C)C)C(C)C)N(C(C)C)C(C)C)N(C(C)C)C(C)C)N(C(C)C)C(C)C)N(C(C)C)C(C)C)N(C(C)C)C(C)C)N(C(C)C)C(C)C)N(C(C)C)C(C)C)N(C(C)C)C(C)C)N(C(C)C)C(C)C)N(C(C)C)C(C)C)[C@@H](CO)O2)c(=O)[nH]c1=O (stereo not given in full) | 22 °C | 19 °C | 19 °C | 19 °C |
| Cc1cn([C@H]2C[C@H](O[PH](OCCC#N)(OC[C@H]3O[C@@H](n4cc(C)c(=O)[nH]c4=O)C[C@@H]3O[PH](OCCC#N)(OC[C@H]3O[C@@H](n4cc(C)c(=O)[nH]c4=O)C[C@@H]3O[PH](OCCC#N)(OC[C@H]3O[C@@H](n4cc(C)c(=O)[nH]c4=O)C[C@@H]3O[PH](OCCC#N)(OC[C@H]3O[C@@H](n4cc(C)c(=O)[nH]c4=O)C[C@@H]3O[PH](OCCC#N)(OC(C)[C@H]3O[C@@H](n4ccc(N)nc4=O)C[C@@H]3O[PH](OCCC#N)(OC[C@H]3O[C@@H](n4cc(C)c(=O)[nH]c4=O)C[C@@H]3O[PH](OCCC#N)(OC[C@H]3O[C@@H](CCc4cn(-c5cccc(CO)c5)nn4)C[C@@H]3OP(=O)(O)OC[C@H]3O[C@@H](n4cc(C)c(=O)[nH]c4=O)C[C@@H]3O[PH](OCCC#N)(OC(C)[C@H]3O[C@@H](n4ccc(N)nc4=O)C[C@@H]3O[PH](OCCC#N)(OC[C@H]3O[C@@H](n4cc(C)c(=O)[nH]c4=O)C[C@@H]3O[PH](OCCC#N)(OC(C)[C@H]3O[C@@H](n4ccc(N)nc4=O)C[C@@H]3O[PH](OCCC#N)(OC[C@H]3O[C@@H](n4cc(C)c(=O)[nH]c4=O)C[C@@H]3O[PH](OCCC#N)(OC(C)[C@H]3O[C@@H](n4ccc(N)nc4=O)C[C@@H]3O[PH](OCCC#N)(OC[C@H]3O[C@@H](n4cc(C)c(=O)[nH]c4=O)C[C@@H]3O)N(C(C)C)C(C)C)N(C(C)C)C(C)C)N(C(C)C)C(C)C)N(C(C)C)C(C)C)N(C(C)C)C(C)C)N(C(C)C)C(C)C)N(C(C)C)C(C)C)N(C(C)C)C(C)C)N(C(C)C)C(C)C)N(C(C)C)C(C)C)N(C(C)C)C(C)C)N(C(C)C)C(C)C)N(C(C)C)C(C)C)[C@@H](CO)O2)c(=O)[nH]c1=O (stereo not given in full) | 23 °C | 19 °C | 20 °C | 23 °C |

Now from value to compound:

| Tm [1] | Tm [2] | Tm [3] | Tm [4] | Structure (SMILES) |
| --- | --- | --- | --- | --- |
| 22 °C | 20 °C | 19 °C | 18 °C | Cc1cn([C@H]2C[C@H](O[PH](OCCC#N)(OC[C@H]3O[C@@H](n4cc(C)c(=O)[nH]c4=O)C[C@@H]3O[PH](OCCC#N)(OC[C@H]3O[C@@H](n4cc(C)c(=O)[nH]c4=O)C[C@@H]3O[PH](OCCC#N)(OC[C@H]3O[C@@H](n4cc(C)c(=O)[nH]c4=O)C[C@@H]3O[PH](OCCC#N)(OC[C@H]3O[C@@H](n4cc(C)c(=O)[nH]c4=O)C[C@@H]3O[PH](OCCC#N)(OC(C)[C@H]3O[C@@H](n4ccc(N)nc4=O)C[C@@H]3O[PH](OCCC#N)(OC[C@H]3O[C@@H](n4cc(C)c(=O)[nH]c4=O)C[C@@H]3O[PH](OCCC#N)(OC[C@H]3O[C@@H](CCc4cn(-c5ccccc5O)nn4)C[C@@H]3OP(=O)(O)OC[C@H]3O[C@@H](n4cc(C)c(=O)[nH]c4=O)C[C@@H]3O[PH](OCCC#N)(OC(C)[C@H]3O[C@@H](n4ccc(N)nc4=O)C[C@@H]3O[PH](OCCC#N)(OC[C@H]3O[C@@H](n4cc(C)c(=O)[nH]c4=O)C[C@@H]3O[PH](OCCC#N)(OC(C)[C@H]3O[C@@H](n4ccc(N)nc4=O)C[C@@H]3O[PH](OCCC#N)(OC[C@H]3O[C@@H](n4cc(C)c(=O)[nH]c4=O)C[C@@H]3O[PH](OCCC#N)(OC(C)[C@H]3O[C@@H](n4ccc(N)nc4=O)C[C@@H]3O[PH](OCCC#N)(OC[C@H]3O[C@@H](n4cc(C)c(=O)[nH]c4=O)C[C@@H]3O)N(C(C)C)C(C)C)N(C(C)C)C(C)C)N(C(C)C)C(C)C)N(C(C)C)C(C)C)N(C(C)C)C(C)C)N(C(C)C)C(C)C)N(C(C)C)C(C)C)N(C(C)C)C(C)C)N(C(C)C)C(C)C)N(C(C)C)C(C)C)N(C(C)C)C(C)C)N(C(C)C)C(C)C)N(C(C)C)C(C)C)[C@@H](CO)O2)c(=O)[nH]c1=O (stereo not given in full) |
| 23 °C | 20 °C | 20 °C | 20 °C | CC1=CN([C@H]2C[C@H](O[PH](OCCC#N)(OC(C)[C@H]3O[C@@H](n4ccc(N)nc4=O)C[C@@H]3O[PH](OCCC#N)(OC[C@H]3O[C@@H](n4cc(C)c(=O)[nH]c4=O)C[C@@H]3O[PH](OCCC#N)(OC[C@H]3O[C@@H](OCc4cn(-c5ccccc5O)nn4)C[C@@H]3OP(=O)(O)OC[C@H]3O[C@@H](n4cc(C)c(=O)[nH]c4=O)C[C@@H]3O[PH](OCCC#N)(OC(C)[C@H]3O[C@@H](n4ccc(N)nc4=O)C[C@@H]3O[PH](OCCC#N)(OC[C@H]3O[C@@H](n4cc(C)c(=O)[nH]c4=O)C[C@@H]3O[PH](OCCC#N)(OC(C)[C@H]3O[C@@H](n4ccc(N)nc4=O)C[C@@H]3O[PH](OCCC#N)(OC[C@H]3O[C@@H](n4cc(C)c(=O)[nH]c4=O)C[C@@H]3O[PH](OCCC#N)(OC(C)[C@H]3O[C@@H](n4ccc(N)nc4=O)C[C@@H]3O[PH](OCCC#N)(OC[C@H]3O[C@@H](n4cc(C)c(=O)[nH]c4=O)C[C@@H]3O)N(C(C)C)C(C)C)N(C(C)C)C(C)C)N(C(C)C)C(C)C)N(C(C)C)C(C)C)N(C(C)C)C(C)C)N(C(C)C)C(C)C)N(C(C)C)C(C)C)N(C(C)C)C(C)C)N(C(C)C)C(C)C)[C@@H](CO[PH](OCCC#N)(O[C@H]3C[C@H](n4cc(C)c(=O)[nH]c4=O)O[C@@H]3CO[PH](OCCC#N)(O[C@H]3C[C@H](n4cc(C)c(=O)[nH]c4=O)O[C@@H]3CO[PH](OCCC#N)(O[C@H]3C[C@H](n4cc(C)c(=O)[nH]c4=O)O[C@@H]3CO[PH](OCCC#N)(O[C@H]3C[C@H](n4cc(C)c(=O)[nH]c4=O)O[C@@H]3CO)N(C(C)C)C(C)C)N(C(C)C)C(C)C)N(C(C)C)C(C)C)N(C(C)C)C(C)C)O2)C(O)NC1=O (stereo not given in full) |
